Assay outcomes from PubChem BioAssay.
Rows were chosen to be rich in hits. Some 3.8% of all compounds tested hit in one or more screens of this group.
Kir21 inh: blocks the mouse Kir2.1 inward-rectifier potassium channel; AID 1672; 310,000 tested, 0.85% active; B-score at 10 µM; HEK293-Kir2.1, FluxOR thallium flux fluorescence; stronger effect = lower value;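 active = fluorescence ratio B-score at or below minus 3 SD of library scores, with starting-brightness B-score within 2 SD, cut at about -4.2 in these data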;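 also: channel flux triggered by added potassium and thallium sulfate stimulus; B-score of peak minus minimum fluorescence over baseline after thallium stimulus; more negative B-score means stronger Kir2.1 block with less thallium influx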
KCNK3 inh: human KCNK3 channel inhibition, primary screen; CHO-KCNK3 thallium flux, FluxOR fluorescence; stronger effect = lower value; B-score at 10 µM; 340,000 tested, 0.84% active;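 active = B-score under library mean minus 4 SD, starting fluorescence ratio at most library mean plus 5 SD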;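 also: more negative B-score means stronger inhibition of thallium flux through KCNK3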
KCNQ1 inh: inhibitors of human KCNQ1 potassium channel; P51787; CHO-K1 KCNQ1, FluxOR thallium flux fluorescence; stronger effect = higher value; B-score at 10 µM; 310,000 tested, 1.3% active;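 active = compounds whose thallium flux B-score, printed positive for inhibition, exceeds three library SD while starting fluorescence stays within three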;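 also: channel opened by potassium depolarization with thallium stimulus after 20 min compound exposure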
Target sequence (P51787 whole entry, looked up): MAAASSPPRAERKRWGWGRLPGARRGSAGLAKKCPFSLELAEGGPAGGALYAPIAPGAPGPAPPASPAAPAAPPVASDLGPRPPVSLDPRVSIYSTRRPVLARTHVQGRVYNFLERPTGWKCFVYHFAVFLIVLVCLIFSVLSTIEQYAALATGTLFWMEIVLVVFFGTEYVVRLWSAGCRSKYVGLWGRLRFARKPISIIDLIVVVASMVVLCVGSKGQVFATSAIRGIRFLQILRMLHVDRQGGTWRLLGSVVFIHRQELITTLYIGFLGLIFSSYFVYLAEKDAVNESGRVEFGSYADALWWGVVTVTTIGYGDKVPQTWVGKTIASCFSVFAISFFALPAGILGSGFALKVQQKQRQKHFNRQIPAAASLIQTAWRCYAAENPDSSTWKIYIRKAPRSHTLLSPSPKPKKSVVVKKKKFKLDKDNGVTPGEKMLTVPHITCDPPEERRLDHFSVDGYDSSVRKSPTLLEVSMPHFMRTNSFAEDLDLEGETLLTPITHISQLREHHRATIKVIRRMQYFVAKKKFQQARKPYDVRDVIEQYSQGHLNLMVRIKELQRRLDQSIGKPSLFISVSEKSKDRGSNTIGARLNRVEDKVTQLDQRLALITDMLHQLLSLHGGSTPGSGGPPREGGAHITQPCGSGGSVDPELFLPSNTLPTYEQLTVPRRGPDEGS
KCNQ1 act: potentiates or activates the human KCNQ1 potassium channel; P51787; CHO-K1 KCNQ1, thallium flux FluxOR fluorescence; stronger effect = higher value; B-score at 10 µM; 310,000 tested, 0.35% active; AID 2648;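 active = fluorescence ratio B-score, a plate-corrected score, at least three library SD, with initial intensity B-score within 5 SD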
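Assay system: stable KCNQ1 CHO-K1 line; medium: assay buffer, equal DMSO in all wells; timing: 90 min dye loading and 20 min compound exposure, both at room temperature; technique: kinetic FluxOR thallium fluorescence, 10-s 1-Hz baseline, 110-s post-stimulus read; read-out basis: B score of baseline-normalized fluorescence ratio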
hERG rescue: compounds protecting human hERG from proarrhythmic drug block. Q12809. AID 1511. 310,000 tested, 0.51% active. activation (rescue from dofetilide block), less the hit threshold, % at 10 µM. CHO-hERG, FluxOR thallium flux, dofetilide IC70 present;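 active = activation above the mean of controls blocked by dofetilide plus 5 SD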;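 also: thallium influx through hERG after potassium depolarization seen as dye fluorescence rise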
KCNK9 block: inhibitors of human KCNK9 two-pore domain potassium channel | Q9NPC2 | HEK293 KCNK9, FluxOR thallium flux fluorescence; stronger effect = lower value | B-score at 10 µM | 310,000 tested, 1.2% active | AID 488922;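 active = ratio B-score over 3 SD below the library mean, with starting fluorescence within 5 SD of its mean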;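 also: negative B-score means less thallium flux so channel inhibition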
KCNQ1 inh valid: human KCNQ1 channel inhibition, validation assay; shares compounds with KCNQ1 inh; 1,600 tested, 93% active; inhibition, % at 10 µM; AID 588353; KCNQ1 cell line, FluxOR thallium flux fluorescence;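 active = primary screen active, with duplicate mean exceeding buffer control mean plus 3 SD of buffer wells, cut at about 28% in these data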;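 also: 0% = buffer control ratio and 100% = XE991 inhibitor control ratio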
CHO Tl flux: KCNQ1 inhibitor counter-screen hit in parental CHO cells | fluorescence ratio (Tl flux) at 10 µM | parental CHO-K1, FluxOR thallium flux fluorescence ratio; stronger effect = lower value; zero means no signal rise above baseline | shares compounds with KCNQ1 inh | AID 588366 | 1,600 tested, 21% active;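 active = mean of duplicate thallium-flux fluorescence ratios in parental host cells more than 5 SD below the buffer control mean, cut at about 0.38 in these data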;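 also: ratio is peak minus minimum fluorescence divided by baseline fluorescence; actives read low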
KCNQ1 APC inh: confirmation of human KCNQ1 potassium channel inhibitors by electrophysiology; 490 tested, 20% active; KCNQ1-CHO cells, automated patch clamp current; calls only at 10 µM; shares compounds with KCNQ1 inh;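 active = KCNQ1 current drop exceeding 3 SD of negative control wells, seen in both duplicate runs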;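 also: steady state current during a 2 s step from -80 to +40 mV; negative values mean current inhibition and positive values mean potentiation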
KCNQ2 inh: rat KCNQ2 inhibition in KCNQ1 inhibitor specificity screen; inhibition, % at 10 µM; 1,600 tested, 71% active; AID 651746; KCNQ2 cells, FluxOR thallium flux fluorescence; shares compounds with KCNQ1 inh;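 active = mean percent inhibition of the KCNQ2 thallium signal more than 5 SD above the buffer-only control wells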;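 also: KCNQ2 expressed in CHO cells; 0% = buffer control wells and 100% = XE-991 inhibitor control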
KCNQ1-KCNE1 inh: selectivity of KCNQ1 inhibitors: inhibition of human KCNQ1/KCNE1 channel | shares compounds with KCNQ1 inh | KCNQ1/KCNE1 cells, FluxOR thallium flux fluorescence | inhibition, % at 10 µM | 1,600 tested, 77% active;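 active = mean percent inhibition of duplicate wells above the buffer-only control mean plus 3 SD of those controls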;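 also: 0% = buffer only wells and 100% = XE-991 inhibitor control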
Numbers without * were called inactive; i = inactive; / = no result shown; + = active, no number.

SMILES | Kir21 inh | KCNK3 inh | KCNQ1 inh | KCNQ1 act | hERG rescue | KCNK9 block | KCNQ1 inh valid | CHO Tl flux | KCNQ2 inh | KCNQ1-KCNE1 inh | others
CCOc1ccc(Br)cc1S(=O)(=O)Nc1cccc(S(=O)(=O)N2CCOCC2)c1 | / | i | / | / | / | / | / | / | / | /
COc1ccc(Nc2nc(N3CCCCC3)nc3ccccc23)c(OC)c1 | -7* | i | 12* | i | -17 | i | 98* | 0.43 | 90%* | 94%* | KCNQ1 APC inh=i
CC(NS(=O)(=O)OCC(Cl)(Cl)Cl)c1ccc(Br)cc1 (stereo not given) | -7.1* | i | 7* | i | -20 | i | 126* | 0.41 | 73%* | 104%* | KCNQ1 APC inh=i
O=C(NCC1(c2ccccc2)CCCC1)c1cccc(Br)c1 | 0.91 | i | 6* | i | -12 | i | 106* | 0.41 | 112%* | 147%* | KCNQ1 APC inh=+
COc1ccc(NC(=S)N(CCc2c(C)[nH]c3ccc(C)cc23)Cc2ccco2)cc1 | -0.05 | i | i | i | -17 | i | / | / | / | /
C=CCN(c1ccccc1)S(=O)(=O)c1cc2c(cc1C)N(C)CCO2 | -1.4 | i | i | i | -16 | i | / | / | / | /
CCn1c(C)c(C)c2cc(C(=O)N3CCc4ccccc4C3)ccc21 | 0.78 | i | 7* | i | -8 | i | 114* | 0.38 | 113%* | 62%* | KCNQ1 APC inh=i
Cc1nc(SCC(=O)N2c3ccccc3NC(=O)CC2C)c2c(C)c(C)sc2n1 (stereo not given) | / | i | / | / | / | / | / | / | / | /
CCOC(=O)C1=C(C)N=c2s/c(=C\c3ccc(O)c([N+](=O)[O-])c3)c(=O)n2C1c1ccccc1OC (stereo not given) | 0.85 | i | 18* | i | -3 | i | 144* | 0.3* | 109%* | +
CCc1c(C)nc2nc(SCc3ccccc3Cl)[nH]n2c1=O | -1 | i | 9* | i | -12 | i | 85* | 0.48 | 69%* | 34%*
O=C(c1ccc(C(F)(F)F)cc1)c1c[nH]c(C(=O)NCCCn2ccnc2)c1 | -2.8 | i | 7* | i | -21 | i | 59* | 0.44 | i | 89%*
O=C(Nc1cc(Cl)ccc1N1CCOCC1)c1ccc2c(c1)OCCO2 | -0.17 | i | 12* | i | -6 | i | 68* | 0.46 | 83%* | 52%*
CCOC(=O)c1c(C)[nH]c(C)c1C(=O)CSc1nc2ccccc2c(=O)n1-c1ccc(C)cc1 | 0 | i | 6* | i | -8 | i | 58* | 0.5 | i | 58%*
Cc1ccc(NC(=O)COc2cccc(C)c2C)cc1S(=O)(=O)N1CCCCCC1 | 0.64 | i | 6* | i | -14 | i | 85* | 0.43 | 119%* | 134%*
CCOC(=O)Nc1ccc2c(c1)N(C(=O)CN1CCN(C)CC1)c1ccccc1S2 | 1.2 | i | 9* | i | -9 | i | 0 | 0.45 | i | 57%*
NS(=O)(=O)c1ccc(CCNC(=O)c2ccc3nc4ccc(Cl)cc4c(=O)n3c2)cc1 | 1.2 | i | i | i | -16 | i | / | / | / | /
COc1ccc(Nc2nc(N3CCCCC3)c3ccccc3n2)cc1 | -1.1 | i | 14* | i | -28 | i | 139* | 0.4 | 103%* | 122%* | KCNQ1 APC inh=i
CCC1CCCCN1CCCNC(=O)c1nn(C)c2c1CS(=O)(=O)c1ccccc1-2 (stereo not given) | 2.5 | i | i | i | -2 | i | / | / | / | /
CN(C)/N=C/c1ccc([N+](=O)[O-])cc1[N+](=O)[O-] | 0.02 | i | i | i | -8 | i | / | / | / | /
O=c1cc(N2CCCCC2)c(-c2ccccc2)nn1Cc1ccc(Cl)cc1 | 2.4 | i | i | i | -4 | i | / | / | / | /
O=C(Nc1cccc(Cl)c1)Nc1ccon1 | 2.6 | i | 7* | i | -10 | i | 54* | 0.54 | i | i
COc1ccc(C(=O)CC(=O)C(=O)Nc2cc(C)ccc2C)cc1 | 1.4 | i | i | i | -2 | i | / | / | / | /
O=S(=O)(NCc1nnc2c(C(F)(F)F)cc(Cl)cn12)c1ccccc1 | -2.1 | i | i | i | -6 | i | / | / | / | /
N=c1c2c(ncn1Cc1ccco1)Oc1ccc3ccccc3c1C2c1ccccc1 (stereo not given) | -1.3 | i | i | i | -15 | i | / | / | / | /
O=C(CCS(=O)(=O)c1ccccc1)Nc1nc2c(s1)COc1ccccc1-2 | 0.24 | i | 6* | i | -22 | i | 54* | 0.51 | 59%* | 54%*
SMILES | Kir21 inh | KCNK3 inh | KCNQ1 inh | KCNQ1 act | hERG rescue | KCNK9 block | KCNQ1 inh valid | CHO Tl flux | KCNQ2 inh | KCNQ1-KCNE1 inh | others
Cc1c(CCO)sc[n+]1CC(=O)OCCC12CC3CC(CC(C3)C1)C2 | -0.41 | i | i | i | -3 | i | / | / | / | /
Cc1nc(NC(=O)c2ccccc2)sc1-c1csc(Nc2cccc(F)c2)n1 | 1.4 | / | i | i | -7 | i | / | / | / | /
CCOC(=O)c1cn[nH]c1NC(=S)Nc1ccc(Cl)cc1 | -0.3 | i | 13* | i | -13 | i | 78* | 0.55 | 76%* | 54%*
F[B-](F)(F)COc1ccccc1 | / | i | / | / | / | / | / | / | / | /
CC(NC(=S)Nc1ccc(OC(F)F)c(Cl)c1)C(C)(C)C (stereo not given) | -0.45 | i | 8* | i | -16 | i | 60* | 0.49 | i | 36%*
CC(=O)c1sc(NC(=O)C(C)Oc2ccc3c(C)cc(=O)oc3c2)nc1C (stereo not given) | -1 | i | i | i | -12 | i | / | / | / | /
FC(F)(F)Sc1ccc(NC(=S)NCc2ccccc2)cc1 | 1.8 | i | 7* | i | -10 | i | 78* | 0.51 | i | i
Clc1cccc2c1CCN(Cc1nc(-c3cnccn3)no1)C2 | 0.65 | i | i | i | -9 | i | / | / | / | /
O=C(COC(=O)/C=C/c1ccccc1Cl)NCCNC(=O)COC(=O)/C=C/c1ccccc1Cl | 0.4 | i | i | i | -5 | i | / | / | / | /
CCN(CC)S(=O)(=O)c1ccc(Cl)c(NC(=O)COC(=O)c2nc3nc(C)cc(C)n3n2)c1 | / | i | / | / | / | / | / | / | / | /
